Laboratory results taken from ChEMBL document CHEMBL1629677, “A small-molecule dengue virus entry inhibitor” (Antimicrob Agents Chemother, 2009).
The source made the active and inactive calls. The calls are words filed in the database; no cut-off is given here.

Key:
Dengue virus [1] = assay: Antiviral activity against 0.0001 MOI Dengue virus NGC infected in Cricetinae BHK21 cells assessed as decrease in viral E protein production […] by plaque reduction assay; assay type: functional, organism-based; settings: BHK-21
Dengue virus [2] = assay: Antiviral activity against Dengue virus NGC infected in human A549 cells assessed as decrease in viral E protein production after 48 hrs by CFI assay; assay type: functional, organism-based; settings: A549, 48 h
Method in brief: (§1)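 A549 or BHK21 cells at 2 x 10^4/well grown overnight, then infected at MOI 0.3 with compound dilutions for 1 h at 37°C. Inoculum replaced by medium with compound for 48 h. Methanol-fixed, probed with anti-E antibody 4G2 and HRP anti-mouse IgG, developed with TMB, absorbance at 450 nm. EC50 by nonlinear regression of mean absorbance vs log concentration.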

[3] = Cytotoxicity against human A549 cells after 48 hrs by celltiter-glo luminescent cell viability assay; assay type: cell-based
Method in brief: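 A549 cells plated and compound added as in the immunodetection assay, then incubated for 48 h. Viability by CellTiter-Glo luminescence relative to DMSO-treated cells, giving CC50.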

dengue virus type 4 = assay: Antiviral activity against DENV-4 isolate My01-22713 infected in Cricetinae BHK21 cells assessed as decrease in viral E protein production after 48 hrs by CFI assay; assay type: functional, organism-based; settings: isolate My01-22713, BHK-21, 48 h; method in brief: as §1
West Nile virus = assay: Antiviral activity against West nile virus B956 infected in Cricetinae BHK21 cells assessed as decrease in viral E protein production after 48 hrs by CFI assay; assay type: functional, organism-based; settings: B956, BHK-21, 48 h; method in brief: as §1
Yellow fever virus = assay: Antiviral activity against Yellow fever virus 17D infected in human A549 cells assessed as decrease in viral E protein production after 48 hrs by CFI assay; assay type: functional, cell-based; settings: A549, 48 h; method in brief: as §1
Dengue virus [4] = assay: Antiviral activity against 25 MOI Dengue virus NGC infected in human A549 cells assessed as colocalized virus with endocytosed dextran by confocal microscopy; assay type: functional, organism-based
Method in brief: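 A549 cells on coverslips (1 x 10^5/well) infected at MOI 0.3? no: MOI 25 with 5 µM compound for 7 h. Rhodamine-dextran 20 mg/ml added for 20 min at 37°C, then methanol fixation and anti-E 4G2 staining with FITC secondary. Examined by confocal microscopy.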

dengue virus type 1 = assay: Antiviral activity against DENV-1 isolate My97-10245 infected in Cricetinae BHK21 cells assessed as decrease in viral E protein production after 48 hrs by CFI assay; assay type: functional, organism-based; settings: isolate My97-10245, BHK-21, 48 h; method in brief: as §1
dengue virus type 2 [5] = assay: Antiviral activity against DENV-2 NGC infected in Cricetinae BHK21 cells assessed as decrease in viral E protein production after 48 hrs by CFI assay; assay type: functional, organism-based; settings: BHK-21, 48 h; method in brief: as §1
dengue virus type 2 [6] = assay: Antiviral activity against DENV-2 NGC infected in human A549 cells assessed as decrease in viral E protein production after 48 hrs by CFI assay; assay type: functional, organism-based; settings: A549, 48 h; method in brief: as §1
Dengue virus [7] = assay: Antiviral activity against Dengue virus NGC infected in human A549 cells assessed as decrease in viral E protein production during early stage of virus life cucle by CFI assay; assay type: functional, organism-based; settings: TDE = time-dependent effect
Method in brief: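 A549 cells infected at MOI 0.3 for 1 h at 37°C. Compound dilutions were present during infection only, after infection only, or throughout. Alternatively, a fixed concentration was added at 0–120 min after virus. E protein measured by immunodetection at 48 h. Duplicate wells in two experiments, or three independent experiments for the time course.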

Dengue virus [8] = assay: Antiviral activity against 25 MOI Dengue virus NGC infected in human A549 cells assessed as inhibition of NS3 protein production by CFI assay; assay type: functional, organism-based
Method in brief: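 A549 cells on coverslips infected at MOI 25 with or without compound for 7 h. Methanol-fixed and stained with anti-E 4G2 and anti-NS3 antibodies plus fluorescent secondaries, DAPI mounting. Immunofluorescence microscopy.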

[9] = Antiviral activity against Japanese encephalitis virus Nakayama infected in Cricetinae BHK21 cells assessed as decrease in viral E protein production after 48 hrs by CFI assay; assay type: functional, cell-based, Japanese encephalitis virus strain Nakayama; settings: BHK-21, 48 h; method in brief: as §1
Dengue virus [10] = assay: Antiviral activity against Dengue virus NGC infected in human A549 cells assessed as viral antigen expression at 0.2 microM; assay type: functional
Dengue virus [11] = assay: Antiviral activity against Dengue virus NGC infected in human A549 cells assessed as change in endosomal pH at 0.2 microM by Lysosensor green DND189 accumulation assay; assay type: functional, organism-based
Method in brief: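 A549 cells on coverslips exposed to compound or bafilomycin A1 in Ham's F-12 with 2% FBS for 4 h at 37°C; 0.9% DMSO as control. Stained with 0.5 µM Lysosensor green DND-189 for 2 min at room temperature, washed, and imaged live by fluorescence microscopy.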

dengue virus type 3 = assay: Antiviral activity against DENV-3 isolate My99-21531 infected in Cricetinae BHK21 cells assessed as decrease in viral E protein production after 48 hrs by CFI assay; assay type: functional, organism-based; settings: isolate My99-21531, BHK-21, 48 h; method in brief: as §1
Dengue virus [12] = assay: Binding affinity to Dengue virus particles by liquid chromatography
Method in brief: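 Dengue virus (6 x 10^7 PFU) incubated with 5 µM compound at room temperature for 30 min, then loaded onto a gel-filtration spin column and centrifuged. Eluate analysed by LC-MS/MS in multiple-reaction-monitoring mode. Compound without virus run as a control.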

Dengue virus [13] = assay: Antiviral activity against Dengue virus NGC infected in human A549 cells assessed as colocalization of virus measured as E protin signal after 2 hrs by confocal microscopy; assay type: functional, organism-based
Method in brief: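 Virus pre-incubated with biotinylated compound, then passed through a gel-filtration spin column. Eluate used to infect A549 cells on coverslips for 2 h at 37°C. Cells fixed in formaldehyde for 15 min, compound detected with streptavidin-FITC and virus with anti-E antibody. Confocal microscopy.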

Row | SMILES | EC50 (Dengue virus [1]) [µM] | EC50 (Dengue virus [2]) [µM] | CC50 at 48 h [3] [µM] | also measured
1 | CC1(C)CC(Nc2nc(-c3ccc(-c4ccc(Cl)cc4)s3)c3ccccc3n2)CC(C)(C)N1 | 0.084 | 0.04 | 18.6 | 
2 | CC(=O)c1cccc(-c2ccc(-c3ccnc(NC4CC(C)(C)NC(C)(C)C4)n3)s2)c1 | 0.3 | 0.9 | > 20 | 
3 | Clc1ccc(-c2ccc(-c3nc(NCc4cccnc4)nc4ccccc34)s2)cc1 | 0.198 | 0.07 | > 20 | EC50 (dengue virus type 4): 0.334 µM; EC50 (West Nile virus): 0.564 µM; EC50 (Yellow fever virus): 0.47 µM; Activity (Dengue virus [4]): Active; EC50 (dengue virus type 1): 0.108 µM; EC50 (dengue virus type 2 [5]): 0.068 µM; EC50 (dengue virus type 2 [6]): 0.119 µM; Activity (Dengue virus [7]): tde; Activity (Dengue virus [8]): Active; EC50 [9]: 1.42 µM; Activity (Dengue virus [10]): >50%; Activity (Dengue virus [11]): inactive; EC50 (dengue virus type 3): 0.496 µM; Activity (Dengue virus [12]): Active
4 | CC1(C)CC(Nc2nccc(-c3ccc(-c4ccc(Cl)cc4)s3)n2)CC(C)(C)N1 | 0.32 | 0.27 | > 20 | 
5 | O=C(CCCC[C@@H]1SC[C@H]2NC(=O)N[C@@H]12)NCCOCCOCCNc1nc(-c2ccc(-c3ccc(Cl)cc3)s2)c2ccccc2n1 |  | 0.234 |  | Activity (Dengue virus [13]): inactive
6 | CC(C)(N)/C=C/c1cccc(-c2ccc(-c3ccnc(NC4CC(C)(C)NC(C)(C)C4)n3)s2)n1 | 0.31 | 1.69 | > 20 | 
7 | Clc1ccc(-c2ccc(-c3ccnc(N4CCNCC4)n3)s2)cc1 | 0.041 | 0.09 | > 20 | 
